Results taken from ChEMBL document CHEMBL4017517, “Small Molecule Inhibitors Simultaneously Targeting Cancer Metabolism and Epigenetics: Discovery of Novel Nicotinamide Phosphoribosyltransferase (NAMPT) and Histone Deacetylase (HDAC) Dual Inhibitors” (J Med Chem, 2017).
The source made the active and inactive calls. The rule behind the calls is not given here.

Key:
[1] = target: Nicotinamide phosphoribosyltransferase (Homo sapiens, UniProt P43490); assay: Inhibition of human recombinant NAMPT using NAM as substrate preincubated for 5 mins followed by substrate addition measured after 15 mins by fluorescence assay
Chain of Nicotinamide phosphoribosyltransferase (P43490 whole entry, the tested form may be a part): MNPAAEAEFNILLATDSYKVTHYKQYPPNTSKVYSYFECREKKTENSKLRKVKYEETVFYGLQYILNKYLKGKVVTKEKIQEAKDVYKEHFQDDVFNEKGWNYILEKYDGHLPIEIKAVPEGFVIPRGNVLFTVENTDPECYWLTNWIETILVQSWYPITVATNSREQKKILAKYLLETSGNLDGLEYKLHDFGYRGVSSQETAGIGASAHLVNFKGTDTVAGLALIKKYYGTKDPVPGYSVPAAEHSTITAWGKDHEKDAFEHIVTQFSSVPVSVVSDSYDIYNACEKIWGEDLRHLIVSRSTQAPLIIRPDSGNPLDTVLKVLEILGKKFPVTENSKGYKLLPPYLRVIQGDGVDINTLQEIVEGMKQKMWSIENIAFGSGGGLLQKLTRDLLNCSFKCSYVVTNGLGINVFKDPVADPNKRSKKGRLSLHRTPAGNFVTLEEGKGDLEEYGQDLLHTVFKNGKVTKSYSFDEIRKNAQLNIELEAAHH

Histone deacetylase 1 = Histone deacetylase 1 (Homo sapiens, UniProt Q13547); assay: Inhibition of human recombinant HDAC1 (1 to 482 residues) expressed in Baculovirus using Ac-Leu-Gly-Lys(Ac)-AMC as substrate preincubated for 5 mins followed by substrate addition measured after 30 mins by fluorescence assay
Chain of Histone deacetylase 1 (Q13547 whole entry, the tested form may be a part): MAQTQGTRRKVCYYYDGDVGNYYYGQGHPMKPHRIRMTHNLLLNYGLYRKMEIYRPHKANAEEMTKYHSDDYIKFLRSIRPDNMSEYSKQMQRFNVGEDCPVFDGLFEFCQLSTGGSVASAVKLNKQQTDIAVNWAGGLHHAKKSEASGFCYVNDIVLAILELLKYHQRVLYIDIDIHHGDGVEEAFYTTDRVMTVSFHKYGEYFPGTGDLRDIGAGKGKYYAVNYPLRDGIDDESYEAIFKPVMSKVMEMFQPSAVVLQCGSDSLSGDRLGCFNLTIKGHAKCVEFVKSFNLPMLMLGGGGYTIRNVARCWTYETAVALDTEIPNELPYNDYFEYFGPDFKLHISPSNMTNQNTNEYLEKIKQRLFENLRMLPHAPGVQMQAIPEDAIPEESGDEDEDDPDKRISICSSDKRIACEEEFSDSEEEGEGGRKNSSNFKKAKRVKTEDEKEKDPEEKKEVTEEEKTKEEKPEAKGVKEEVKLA

HCT-116 [2] = assay: cells; type: functional, cell-based; conditions: Homo sapiens, HCT-116, 72 h
MDA-MB-231 = assay: cells; type: functional, cell-based; conditions: Homo sapiens, MDA-MB-231, 72 h
HepG2 = assay: cells; type: functional, cell-based; conditions: Homo sapiens, HepG2, 72 h
[3] = Terminal half life in BALB/C nude mouse at 25 mg/kg, po; type: ADME, organism-based; conditions: in vivo, read-out: beta t1/2 (converted)
Outline: (§1)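 Mice given a single oral dose of 25 mg/kg. Plasma pharmacokinetics sampled to obtain terminal half-life and Cmax.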

[4] = Cmax in BALB/C nude mouse at 25 mg/kg, po; type: ADME, organism-based; parameters: dose 25 mg/kg, route oral; conditions: in vivo; outline: as §1
HCT-116 [5] = assay: Antitumor activity against human HCT116 cells xenografted in BALB/C nude mouse assessed as tumor growth inhibition at 25 mg/kg, po administered as single dose for 14 consecutive days measured after 30 to 33 days post implantation; type: functional, organism-based
Outline: (§2)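 Male BALB/C nude mice (18–20 g) bearing subcutaneous HCT116 right-axilla tumors; treatment started at about 100–300 mm³. Five mice per treatment, eight controls. Dosed po 25 mg/kg/day for 14 consecutive days as suspension in 0.5% carboxymethyl cellulose; controls got vehicle. Tumor volume (1/2 × length × width²) and body weight recorded every 3 days. Sacrifice day 30–33 post-implant.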

Mus musculus = assay: Toxicity in BALB/C nude mouse xenografted with human HCT116 cells assessed as change in body weight at 25 mg/kg, po administered as single dose for 14 consecutive days measured during compound dosing; type: organism-based; conditions: in vivo; outline: as §2
HCT-116 [6] = assay: Induction of apoptosis in human HCT116 cells assessed as early apoptotic cells at 5 uM after 72 hrs by Annexin V-FITC/propidium iodide staining-based flow cytometric analysis (reference value: 7.82%); type: functional
Outline: (§3)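 HCT116 cells seeded at 5×10^5 cells/mL in six-well plates, treated at 5 μM for 72 h alongside vehicle. Cells trypsinized, washed twice in cold PBS, and resuspended in 1× binding buffer. Stained with annexin V-FITC 15 min at room temperature, then PI 15 min in dark, then flow cytometry.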

HCT-116 [7] = assay: Induction of apoptosis in human HCT116 cells assessed as late apoptotic cells at 5 uM after 72 hrs by Annexin V-FITC/propidium iodide staining-based flow cytometric analysis (reference value: 3.33%); type: functional; outline: as §3
HCT-116 [8] = assay: Induction of apoptosis in human HCT116 cells assessed as necrotic cells at 5 uM after 72 hrs by Annexin V-FITC/propidium iodide staining-based flow cytometric analysis (reference value: 1.25%); type: functional; outline: as §3
HCT-116 [9] = assay: Antitumor activity against human HCT116 cells xenografted in BALB/C nude mouse assessed as tumor growth inhibition at 15 mg/kg, ip bid administered for 21 consecutive days measured after 30 to 33 days post implantation relative to control; type: functional; conditions: HCT-116, ip, read-out: TGI
Outline: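 HCT116 cells implanted subcutaneously in right axilla of male BALB/C nude mice (18–20 g). Dosing began at tumor volume about 100–300 mm³; five mice per treatment, eight controls. Given ip bid for 21 consecutive days in 0.1% Tween 80 in normal saline, with vehicle controls. Caliper volume TV = 1/2 × a × b² measured every 3 days. Mice sacrificed day 30–33 post-implant; TGI calculated at end of treatment.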

Structure (SMILES) | IC50 [1] [µM] | IC50 (Histone deacetylase 1) [µM] | IC50 (HCT-116 [2]) [µM] | IC50 (MDA-MB-231) [µM] | IC50 (HepG2) [µM] | half-life [3] [h] | Cmax [4] [nM] | TGI (HCT-116 [5]) | Activity (Mus musculus) | Activity (HCT-116 [6]) [%] | Activity (HCT-116 [7]) [%] | Activity (HCT-116 [8]) [%] | inhibition in vivo at 15 mg/kg (HCT-116 [9]) [%]
Nc1ccccc1NC(=O)c1ccc(NC(=S)NCc2ccc(Cl)nc2)cc1 | > 2 | 0.25 | 6.1 | 42 | 19 |  |  |  |  |  |  |  | 
Cc1ccc(CNC(=S)Nc2ccc(C(=O)Nc3ccccc3N)cc2)cn1 | > 2 | 0.26 | 11 | 63 | 11 |  |  |  |  |  |  |  | 
Nc1ccccc1NC(=O)c1ccc(CNC(=O)c2cc3cnccc3[nH]2)cc1 | > 2 | 0.084 | 4 | 48 | 1.7 |  |  |  |  |  |  |  | 
Nc1ccccc1NC(=O)c1ccc(NC(=S)NCc2nc3ccccc3[nH]2)cc1 | > 2 | 0.046 | 22 | > 100 | 31 |  |  |  |  |  |  |  | 
Nc1ccc(CNC(=O)Nc2ccc(C(=O)Nc3ccccc3N)cc2)cn1 | > 2 | 0.33 | 7.3 | > 100 | 3.1 |  |  |  |  |  |  |  | 
Nc1cccc(CNC(=S)Nc2ccc(C(=O)Nc3ccccc3N)cc2)c1 | > 2 | 0.22 | 2.8 | > 100 | 3.3 |  |  |  |  |  |  |  | 
Nc1ccccc1NC(=O)c1ccc(NC(=S)NCc2cccnc2)cc1 | 0.116 to 0.12 | 1.6 | 1 |  | 4.2 | 1.8 | 2300 | Active | Non-Toxic |  |  |  | 
Nc1ccccc1NC(=O)c1ccc(NC(=S)NCc2cccc(F)c2)cc1 | > 2 | 0.17 | 5.9 | 74 | 2.9 |  |  |  |  |  |  |  | 
Nc1ccccc1NC(=O)c1ccc(NC(=O)NCc2ccc(F)nc2)cc1 | > 2 | 0.28 | 14 | 91 | 13 |  |  |  |  |  |  |  | 
Nc1ccccc1NC(=O)c1ccc(CNC(=O)c2cc3cccnc3[nH]2)cc1 | > 2 | 0.033 | 10 | > 100 | 6.1 |  |  |  |  |  |  |  | 
Nc1ccc(CNC(=S)Nc2ccc(C(=O)Nc3ccccc3N)cc2)cn1 | > 2 | 0.2 | 27 | > 100 | 14 |  |  |  |  |  |  |  | 
Nc1ccccc1NC(=O)c1ccc(CNC(=O)c2ccc3cn[nH]c3c2)cc1 | > 2 | 0.24 | 18 | 98 | 23 |  |  |  |  |  |  |  | 
Nc1ccccc1NC(=O)c1ccc(CNC(=O)c2ccc3cncn3c2)cc1 | > 2 | 0.093 | 7.4 | 54 | 3.4 |  |  |  |  |  |  |  | 
Nc1ccccc1NC(=O)c1ccc(NC(=O)NCc2cccnc2)cc1 | 0.55 | 0.22 | 9.4 | > 100 | 5.1 |  |  |  |  |  |  |  | 
O=S(=O)(c1ccc(NC(=S)NCc2cccnc2)cc1)N1CCCCC1 |  | > 10 | 41 |  | 5.3 |  |  |  |  | 29.11 | 11.4 | 1.62 | 
Nc1ccccc1NC(=O)c1ccc(NC(=S)NCc2cncc(Br)c2)cc1 | > 2 | 0.35 | 9.2 | 39 | 7.5 |  |  |  |  |  |  |  | 
Nc1ccccc1NC(=O)c1ccc(NC(=S)NCc2ccccc2F)cc1 | > 2 | 0.3 | 6.3 | > 100 | 5.4 |  |  |  |  |  |  |  | 

Structure (SMILES) | IC50 [1] [µM] | IC50 (Histone deacetylase 1) [µM] | IC50 (HCT-116 [2]) [µM] | IC50 (MDA-MB-231) [µM] | IC50 (HepG2) [µM] | half-life [3] [h] | Cmax [4] [nM] | TGI (HCT-116 [5]) | Activity (Mus musculus) | Activity (HCT-116 [6]) [%] | Activity (HCT-116 [7]) [%] | Activity (HCT-116 [8]) [%] | inhibition in vivo at 15 mg/kg (HCT-116 [9]) [%]
Nc1ccccc1NC(=O)c1ccc(NC(=S)NCc2ccc(F)nc2)cc1 | > 2 | 0.37 | 10 | 81 | 5.2 |  |  |  |  |  |  |  | 
Nc1ccccc1NC(=O)c1ccc(NC(=O)/C(Cl)=C(\Cl)c2cccnc2)cc1 | > 2 | 0.67 | 2.4 | 13 | 0.56 |  |  |  |  |  |  |  | 
Nc1ccccc1NC(=O)c1ccc(CNC(=O)c2cc3ccncc3[nH]2)cc1 | > 2 | 0.071 | 3.3 | 41 | 4.7 |  |  |  |  |  |  |  | 
Nc1ccccc1NC(=O)c1ccc(Cn2cc(-c3ccc(NC(=O)NCc4cccnc4)cc3)nn2)cc1 | 0.018 | 0.041 | > 100 | > 100 | 8.1 |  |  |  |  |  |  |  | 
O=C(/C=C/c1cccnc1)NCCCCC1CCN(C(=O)c2ccccc2)CC1 [DAPORINAD] |  |  | 1.6 | 1.3 | 0.89 |  |  |  |  |  |  |  | 39
CC(C)(C)OC(=O)Nc1ccc(CNC(=O)Nc2ccc(C(=O)Nc3ccccc3N)cc2)cn1 | > 2 | 3.3 | 100 | > 100 | 100 |  |  |  |  |  |  |  | 
Nc1ccccc1NC(=O)c1ccc(NC(=S)NCc2cccc(Cl)c2)cc1 | > 2 | 0.18 | 5.9 | 92 | 2.6 |  |  |  |  |  |  |  | 
Nc1ccccc1NC(=O)c1ccc(NC(=O)/C=C/c2cccnc2)cc1 | 0.23 | 0.62 | 48 | > 100 | 2.7 |  |  |  |  |  |  |  | 
Nc1ccccc1NC(=O)c1ccc(CNC(=O)c2ccn3ccnc3c2)cc1 | > 2 | 0.087 | 1.8 | 46 | 5.5 |  |  |  |  |  |  |  | 
Nc1ccccc1NC(=O)c1ccc(CCn2cc(-c3cccnc3)nn2)cc1 | 0.19 | 0.18 | 5.5 | 41 | 3.2 |  |  |  |  |  |  |  | 
CC(=O)Nc1ccc(C(=O)Nc2ccccc2N)cc1 [TACEDINALINE] | > 2 |  | 10 |  | 10 |  |  |  |  | 10.81 | 20.75 | 3.71 | 
Nc1ccccc1NC(=O)c1ccc(NC(=S)NCc2cncc(F)c2)cc1 | > 2 | 0.44 | 15 | 85 | 13 |  |  |  |  |  |  |  | 
Nc1ccccc1NC(=O)c1ccc(NC(=O)NCc2ccc(Cl)nc2)cc1 | > 2 | 0.021 | 5.2 | 34 | 2.4 |  |  |  |  |  |  |  | 
Nc1ccccc1NC(=O)c1ccc(NC(=S)NCc2ccc(F)cc2)cc1 | > 2 | 0.3 | 15 | > 100 | 8.8 |  |  |  |  |  |  |  | 
Nc1ccccc1NC(=O)c1ccc(CNC(=O)c2cc3cnccc3s2)cc1 | > 2 | 0.083 | 3 | 40 | 0.38 |  |  |  |  |  |  |  | 
Nc1ccccc1NC(=O)c1ccc(NC(=S)NCc2ccc3c(c2)OCO3)cc1 | > 2 | 0.1 | 8.4 | > 100 | 5.1 |  |  |  |  |  |  |  | 
